Assay results taken from ChEMBL document CHEMBL1177650, “Synthesis, structural elucidation and in vitro antiparasitic activity against Trypanosoma cruzi and Leishmania chagasi parasites of novel tetrahydro-1-benzazepine derivatives” (Bioorg Med Chem, 2010).
pIC50: −log10 of the molar value.

Experiments:
[1] = Cytotoxicity against african green monkey Vero cells after 72 hrs by MTT assay; format: cell-based; conditions: chlorocebus sabaeus
Outline: (§1)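 Vero or transformed THP-1 cells incubated with compound (0.3–300 μM) 72 h at 37 °C, 5% CO2; untreated controls. MTT read-out, formazan OD at 580 nm; % cytotoxicity = 100 × (OD control − OD treated)/OD control. CC50/CC90 by sigmoidal regression; triplicates, repeated twice. DMSO stocks 100× concentrated, diluted in medium.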

[2] = Selectivity index, CC50 for human THP1 cells to IC50 for Leishmania chagasi MHOM/BR/74/PP75 amastigotes; format: functional, THP-1
Outline: (§2)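 Selectivity index computed as CC50 in THP-1 cells divided by IC50 against the L. chagasi stage named in the line.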

[3] = Selectivity index, CC50 for african green monkey Vero cells to IC50 for Trypanosoma cruzi 320I01 amastigotes; format: functional
Outline: (§3)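 Selectivity index computed as CC50 in Vero cells divided by IC50 against the T. cruzi stage named in the line.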

[4] = Cytotoxicity against human THP1 cells after 72 hrs by MTT assay; format: cell-based; conditions: THP-1 cells; outline: as §1
Leishmania chagasi [5] = test: Antileishmanial activity against Leishmania chagasi MHOM/BR/74/PP75 promastigotes after 72 hrs by haemocytometry; format: functional, organism-based; conditions: MHOM/BR/74/PP75, 72 h
Outline: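 Late-phase L. chagasi promastigotes, grown at 28 °C in RPMI 1640 with hemin, HEPES and 10% hiSBF, exposed to threefold serial dilutions (0.3–100 μM) for 72 h at 28 °C; untreated controls. Growth inhibition from haemocytometer counts; IC50/IC90 by sigmoidal regression; triplicates, repeated twice.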

Trypanosoma cruzi [6] = test: Antitrypanosomal activity against Trypanosoma cruzi 320I01 amastigotes infected in african green monkey Vero cells after 5 days by Giemsa staining; format: functional, organism-based; conditions: 320I01, Vero, 120 h
Outline: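 Vero cells (RPMI, 5% hiSBF, 37 °C, 5% CO2) infected 24 h with tissue-derived T. cruzi trypomastigotes at parasite:cell 10:1. Compound dilutions (top 100 μM) applied 5 days at 37 °C, 5% CO2, medium changed once at day 3. Infected cells scored per 300 cells on methanol-fixed Giemsa preparations; IC50/IC90 by sigmoidal regression; triplicates, two experiments.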

[7] = Selectivity index, CC50 for human THP1 cells to IC50 for Leishmania chagasi MHOM/BR/74/PP75 promastigotes; format: functional, THP-1; outline: as §2
[8] = Selectivity index, CC50 for african green monkey Vero cells to IC50 for Trypanosoma cruzi 320I01 epimastigote; format: functional; outline: as §3
Trypanosoma cruzi [9] = test: Antitrypanosomal activity against Trypanosoma cruzi 320I01 epimastigotes after 72 hrs by haemocytometry; format: functional, organism-based; conditions: 320I01, 72 h
Outline: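 Late-phase T. cruzi epimastigotes cultured in LIT medium with hiFCS at 28 °C; threefold serial dilutions (0.3–100 μM) for 72 h at 28 °C, untreated controls. Parasites counted in a haemocytometer; IC50/IC90 by sigmoidal regression; each concentration in triplicate, two experiments.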

Leishmania chagasi [10] = test: Antileishmanial activity against Leishmania chagasi MHOM/BR/74/PP75 amastigotes infected in human THP1 cells after 5 days by Giemsa staining; format: functional, organism-based; conditions: MHOM/BR/74/PP75, THP-1, 120 h
Outline: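 THP-1 cells (RPMI, 5% hiSBF, 37 °C, 5% CO2) transformed, then infected 24 h with late-phase L. chagasi promastigotes at parasite:cell 10:1. Treated with compound dilutions (top 100 μM) 5 days at 37 °C, 5% CO2, medium changed once after 3 days. Infected cells counted per 300 cells on methanol-fixed Giemsa slides; IC50/IC90 by sigmoidal regression; triplicates, repeated twice.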

SMILES	CC50 at 72 h [1]	CC90 at 72 h [1]	Selectivity Index [2]	Selectivity Index [3]	CC50 at 72 h [4]	CC90 at 72 h [4]	pIC50 (Leishmania chagasi [5])	IC90 (Leishmania chagasi [5])	pIC50 (Trypanosoma cruzi [6])	IC90 (Trypanosoma cruzi [6])	Selectivity Index [7]	Selectivity Index [8]	pIC50 (Trypanosoma cruzi [9])	IC90 (Trypanosoma cruzi [9])	pIC50 (Leishmania chagasi [10])	IC90 (Leishmania chagasi [10])
O[C@@H]1Cc2ccccc2N[C@H](c2cccc(Cl)c2)C1 (relative stereo)	295 µM	> 300 µM	>1	>3	167 µM	> 300 µM	4.38	47 µM	< 4.00	> 100 µM	4.04	15.05	4.71	> 100 µM	< 4.00	> 100 µM
O[C@@H]1Cc2cc(Br)ccc2N[C@H](c2ccccc2)C1 (relative stereo)	42.1 µM	> 300 µM	>1	0.43	185 µM	> 300 µM	4.35	> 100 µM	4.01	99.4 µM	4.1	2.68	4.80	57.4 µM	4.01	> 100 µM
O[C@@H]1Cc2cc(Cl)ccc2N[C@H](c2ccccc2)C1 (relative stereo)	191 µM	> 300 µM	>1	>2	188 µM	> 300 µM	4.66	90.6 µM	< 4.00	> 100 µM	8.5	3.85	4.30	> 100 µM	< 4.00	> 100 µM
O[C@@H]1Cc2cc(F)ccc2N[C@H](c2ccccc2)C1 (relative stereo)	> 300 µM	> 300 µM	>3	>3	> 300 µM	> 300 µM	< 4.00	> 100 µM	< 4.00	> 100 µM	>3	>24	4.91	> 100 µM	< 4.00	> 100 µM
Cc1cccc([C@@H]2C[C@H](O)Cc3ccccc3N2)c1 (relative stereo)	> 300 µM	> 300 µM	>1	>3	176 µM	> 300 µM	< 4.00	> 100 µM	4.01	> 100 µM	>1	>19	4.81	54.9 µM	< 4.00	> 100 µM
Cc1ccc([C@@H]2C[C@H](O)Cc3cc(C)ccc3N2)cc1 (relative stereo)	> 300 µM	> 300 µM	>1	>6	172 µM	> 300 µM	< 4.00	> 100 µM	4.30	> 100 µM	>1	>49	5.21	35.3 µM	< 4.00	> 100 µM
O[C@@H]1Cc2cc(Cl)ccc2N[C@H](c2ccc(Cl)cc2)C1 (relative stereo)	76.6 µM	> 300 µM	>0.49	>0.8	49.2 µM	> 300 µM	4.85	41 µM	< 4.00	> 100 µM	3.49	4.65	4.78	29.7 µM	< 4.00	> 100 µM
Cc1ccc2c(c1)C[C@@H](O)C[C@@H](c1ccccc1Cl)N2 (relative stereo)	82.4 µM	> 300 µM	>0.85	1.8	85.2 µM	> 300 µM	4.38	49.4 µM	4.34	73.6 µM	2.06	3.67	4.65	67.2 µM	< 4.00	> 100 µM
O[C@@H]1Cc2ccccc2N[C@H](c2ccc(Cl)cc2)C1 (relative stereo)	> 300 µM	> 300 µM	>1	>7	114 µM	> 300 µM	4.17	> 100 µM	4.38	> 100 µM	1.68	>4	4.18	> 100 µM	< 4.00	> 100 µM
O[C@@H]1Cc2ccccc2N[C@H](c2ccc(F)cc2)C1 (relative stereo)	> 300 µM	> 300 µM	>3	>3	> 300 µM	> 300 µM	< 4.00	> 100 µM	< 4.00	> 100 µM	>3	>11	4.58	57.6 µM	< 4.00	> 100 µM
COc1cccc([C@@H]2C[C@H](O)Cc3ccccc3N2)c1 (relative stereo)	> 300 µM	> 300 µM	>3	>3	> 300 µM	> 300 µM	4.01	> 100 µM	< 4.00	> 100 µM	>3	>10	4.52	70.2 µM	< 4.00	> 100 µM
O[C@@H]1Cc2cc(Cl)ccc2N[C@H](c2ccc(Br)cc2)C1 (relative stereo)	57.7 µM	164 µM	>1.61	>0.6	153 µM	280 µM	5.02	11.7 µM	< 4.02	> 94.9 µM	16.05	2.12	4.57	54.4 µM	< 4.02	> 94.9 µM
O[C@@H]1Cc2cc(F)ccc2N[C@H](c2ccc(Cl)cc2)C1 (relative stereo)	194 µM	> 300 µM	>1	>1.9	100 µM	> 300 µM	4.77	77.7 µM	< 4.00	> 100 µM	5.86	4.21	4.34	> 100 µM	< 4.00	> 100 µM
O[C@@H]1Cc2ccccc2N[C@H](c2ccccc2Cl)C1 (relative stereo)	> 300 µM	> 300 µM	>3	>3	> 300 µM	> 300 µM	4.07	> 100 µM	< 4.00	> 100 µM	>3	>6	4.30	> 100 µM	< 4.00	> 100 µM
O[C@@H]1Cc2ccccc2N[C@H](c2ccccc2F)C1 (relative stereo)	> 300 µM	> 300 µM	>3	>3	> 300 µM	> 300 µM	< 4.00	> 100 µM	< 4.00	> 100 µM	>3	>4	4.20	> 100 µM	< 4.00	> 100 µM
